The source made the active and inactive calls. The calls are words filed in the database; no cut-off is given here.
Tests used:
[1] = molecular target: Kappa-type opioid receptor (Homo sapiens) (UniProt P41145); test: Antagonist activity at human kappa opioid receptor expressed in CHO cells assessed as inhibition of U69,593-stimulated [35S]GTPgammaS binding at 10 nM relative to control; type: functional, cell-based
Homo sapiens [2] = species: Homo sapiens; test: Selectivity ratio of Ke for human delta opioid receptor to Ke for human kappa opioid receptor
[3] = molecular target: Kappa-type opioid receptor (Homo sapiens) (UniProt P41145); test: Antagonist activity at human kappa opioid receptor expressed in CHO cells assessed as inhibition of U69,593-stimulated [35S]GTPgammaS binding; type: functional, cell-based
Outline: (§1)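 Agonist concentration-response curves (eight concentrations, duplicate) were run with or without a single test-compound concentration. Ke = [L]/(DR−1), where [L] is the test-compound concentration and DR is the ratio of agonist EC50 with versus without compound. At least two test-compound concentrations were used, chosen to shift agonist EC50 rightward at least four-fold while keeping a clear upper asymptote.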

[4] = molecular target: Kappa-type opioid receptor (Homo sapiens) (UniProt P41145); test: Intrinsic activity at human kappa opioid receptor expressed in CHO cells at 10 uM by [35S]GTPgammaS binding assay; type: functional, cell-based
[5] = molecular target: Delta-type opioid receptor (Homo sapiens) (UniProt P41143); test: Intrinsic activity at human delta opioid receptor expressed in CHO cells at 10 uM by [35S]GTPgammaS binding assay; type: functional, cell-based
Homo sapiens [6] = species: Homo sapiens; test: Selectivity ratio of Ke for human mu opioid receptor to Ke for human kappa opioid receptor
[7] = molecular target: Delta-type opioid receptor (Homo sapiens) (UniProt P41143); test: Antagonist activity at human delta opioid receptor expressed in CHO cells assessed as inhibition of DPDPE-stimulated [35S]GTPgammaS binding; type: functional, cell-based; outline: as §1
[8] = molecular target: Mu-type opioid receptor (Homo sapiens) (UniProt P35372); conditions: CHO
Mu-type opioid receptor (Homo sapiens), sequence (P35372 whole entry): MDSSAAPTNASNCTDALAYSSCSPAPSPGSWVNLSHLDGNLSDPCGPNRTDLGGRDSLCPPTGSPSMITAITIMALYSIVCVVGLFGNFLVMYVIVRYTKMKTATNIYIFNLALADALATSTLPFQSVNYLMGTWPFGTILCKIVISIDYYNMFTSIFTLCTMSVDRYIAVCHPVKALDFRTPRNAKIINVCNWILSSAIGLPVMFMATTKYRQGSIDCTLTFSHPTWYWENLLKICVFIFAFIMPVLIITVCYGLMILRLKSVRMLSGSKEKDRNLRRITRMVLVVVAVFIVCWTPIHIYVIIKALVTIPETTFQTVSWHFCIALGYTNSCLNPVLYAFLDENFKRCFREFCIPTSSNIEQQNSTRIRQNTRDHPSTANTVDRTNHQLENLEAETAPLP

Kappa-type opioid receptor (Homo sapiens), sequence (P41145 whole entry): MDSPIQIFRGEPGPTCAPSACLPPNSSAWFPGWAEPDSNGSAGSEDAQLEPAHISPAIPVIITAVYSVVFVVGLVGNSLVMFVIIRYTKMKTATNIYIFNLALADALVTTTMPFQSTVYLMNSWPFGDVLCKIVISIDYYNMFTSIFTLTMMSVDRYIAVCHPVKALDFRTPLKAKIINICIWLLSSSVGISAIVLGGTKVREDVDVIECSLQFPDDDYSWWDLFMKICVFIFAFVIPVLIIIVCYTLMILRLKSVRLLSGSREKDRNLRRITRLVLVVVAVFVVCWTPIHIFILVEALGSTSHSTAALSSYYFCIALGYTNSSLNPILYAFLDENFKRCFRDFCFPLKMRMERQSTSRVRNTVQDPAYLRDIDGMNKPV
Delta-type opioid receptor (Homo sapiens), sequence (P41143 whole entry): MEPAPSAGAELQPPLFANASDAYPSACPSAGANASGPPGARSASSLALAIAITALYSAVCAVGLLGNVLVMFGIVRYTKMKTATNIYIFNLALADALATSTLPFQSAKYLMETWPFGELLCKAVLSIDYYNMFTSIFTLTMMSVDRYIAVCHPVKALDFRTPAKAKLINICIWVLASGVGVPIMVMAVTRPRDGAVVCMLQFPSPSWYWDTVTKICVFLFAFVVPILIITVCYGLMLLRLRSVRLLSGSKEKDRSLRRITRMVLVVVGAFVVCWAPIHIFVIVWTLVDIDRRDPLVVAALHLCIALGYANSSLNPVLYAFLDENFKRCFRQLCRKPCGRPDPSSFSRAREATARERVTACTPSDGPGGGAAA

| SMILES | inhibition [1] [%] | Ratio Ke (Homo sapiens [2]) | Ke [3] [nM] | Activity [4] | Activity [5] | Ratio Ke (Homo sapiens [6]) | Ke [7] [nM] | Ke [8] [nM] |
| --- | --- | --- | --- | --- | --- | --- | --- | --- |
| CCCCc1ccc(C(=O)N[C@H](CN2CCN(c3cccc(O)c3)[C@@H](C)C2)C(C)C)cc1 | > 60 | 83 | 2.8 | inactive | inactive | 7.5 |  |  |
| CC(C)[C@@H](CN1CCN(c2cccc(O)c2)[C@@H](C)C1)NC(=O)c1ccc(-c2ccccc2)cc1 | > 60 | 137 | 1.87 | inactive | inactive | 4.7 |  |  |
| CC(C)[C@@H](CN1CCN(c2cccc(O)c2)[C@@H](C)C1)NC(=O)c1ccc(Oc2ccccc2)cc1 | > 60 | 671 | 0.85 | inactive | inactive | 60 | 570 | 51 |
